# Assay results published in ChEMBL document CHEMBL3244407, “Synthesis of spiro[tetralin-2,2'-pyrrolidine] and spiro[indan-2,2'-pyrrolidine] derivatives as potential analgesics” (J Med Chem, 1978).
# Activity calls are given as the source filed them. No cut-off for these calls is given here.
# What was measured:
# Mus musculus [1] = organism: Mus musculus; test: animal or person; type: functional; details: route oral
# Mus musculus [2] = organism: Mus musculus; test: Analgesic activity in mouse by hot-plate test; type: functional
# Mus musculus [3] = test: Antidepressant activity in mouse assessed as reversal of reserpine-induced hypothermia measured as cumulative temperature rise at 30 mg/kg administered 17 hrs post reserpine-challenge; type: functional
# Method in brief: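 Groups of six mice pretreated with reserpine 2 mg/kg sc; compound given 17 h later. Gastric temperature read just before dosing (t0) and at 2, 4 and 6 h. Cumulative rise T = (t2 + t4 + t6) − 3t0, averaged per group, in °C.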
# Mus musculus [4] = organism: Mus musculus; test: Effect on CNS activity in mouse by maximal electroshock test; type: functional, organism-based; details: Central nervous system
# Mus musculus [5] = organism: Mus musculus; test: Effect on CNS activity in mouse by maximal metrazole shock test; type: functional, organism-based; details: Central nervous system
# Mus musculus [6] = organism: Mus musculus; test: Effect on locomotor activity in mouse; type: functional, organism-based
# Mus musculus [7] = organism: Mus musculus; test: Neurotoxicity in mouse by stationary rod test; type: toxicity, organism-based; details: in vivo
# Mus musculus [8] = test: Analgesic activity in mouse assessed as inhibition of acetic acid-induced writhing response at 100 mg/kg, po administered 30 mins prior to acetic acid-challenge relative to control; type: functional
# Method in brief: (§1)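 Mice in groups, dosed orally with vehicle or compound; 30 min later given dilute acetic acid ip (0.4 mL, 0.25%). Total squirming movements counted.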
# Mus musculus [9] = test: Analgesic activity in mouse assessed as inhibition of acetic acid-induced writhing response at 30 mg/kg, po administered 30 mins prior to acetic acid-challenge relative to control; type: functional
# Method in brief: as §1
SMILES,inhibition in vivo at 10 mg/kg (Mus musculus [1]) [%],ED50 (Mus musculus [2]) [mg/kg],T (Mus musculus [3]) [°C],Activity (Mus musculus [4]),Activity (Mus musculus [5]),Activity (Mus musculus [6]),Activity (Mus musculus [7]),inhibition in vivo at 100 mg/kg (Mus musculus [8]) [%],inhibition in vivo at 30 mg/kg (Mus musculus [9]) [%]
Cl.c1ccc2c(c1)CCC1(CCCN1)C2 (stereo not given),100,7.1,4.5,inactive,inactive,inactive,Non-toxic,–,–
CN1CCCC12CCc1ccccc1C2.Cl (stereo not given),100,7.4,2.7,inactive,inactive,inactive,Non-toxic,–,–
CN1CCCC12Cc1ccccc1C2.Cl,–,–,5.1,inactive,inactive,inactive,Non-toxic,50,–
Br.COc1ccc2c(c1)CCC1(CCCN1C)C2 (stereo not given),–,–,1.2,inactive,inactive,inactive,Non-toxic,–,75
Br.Oc1ccc2c(c1)CCC1(CCCN1)C2 (stereo not given),–,–,0.7,inactive,inactive,inactive,Non-toxic,–,0
Br.CN1CCCC12CCc1cc(O)ccc1C2 (stereo not given),–,–,0.7,inactive,inactive,inactive,Non-toxic,–,75
COc1ccc2c(c1)CCC1(CCCN1)C2.Cl (stereo not given),–,–,0.2,inactive,inactive,inactive,Non-toxic,–,50
CN1CC[C@]23c4c5ccc(O)c4O[C@H]2[C@@H](O)C=C[C@H]3[C@H]1C5.Cl [MORPHINE HYDROCHLORIDE],100,–,0.3,–,–,–,–,–,–
Cl.c1ccc2c(c1)CC1(CCCN1)C2,50,> 30,5.1,inactive,inactive,inactive,Non-toxic,–,–
CN(C)CCCN1c2ccccc2CCc2ccccc21 [IMIPRAMINE],–,–,8,–,–,–,–,–,50
